ChEMBL document CHEMBL1122238, “Synthesis of analogues of pepstatin. Effect of structure in subsites P1', P2', and P2 on inhibition of porcine pepsin” (J Med Chem, 1983)
Non-standard residues stand in square brackets, D forms with d. Residues, ends and D or L forms follow the SMILES beside them. *: point of attachment. Sta = CC(C)C[C@H](N)[C@@H](O)CC(=O)O; Isovaleryl = CC(C)CC(=O)*

The compounds below were run against T1, Pepsin A (Sus scrofa, UniProt P00791) (assay: Tested for time dependent inhibition constant against porcine pepsin).
Procedure, shortened: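 Porcine pepsin with synthetic heptapeptide substrate Phe-Gly-His-Phe(NO2)-Phe-Ala-Phe-OMe (Km 4.0 × 10^-5 M), followed spectrophotometrically. Enzyme preincubated with inhibitor for 10 min, and the reaction started by adding substrate. Velocities taken at apparent steady state. Inhibitor solutions generally contained 1% methanol v/v, and 10% for poorly soluble ones. IC50 converted to Ki by the Cha equation, correcting for total enzyme and S/Km.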

T1 sequence (P00791 whole entry): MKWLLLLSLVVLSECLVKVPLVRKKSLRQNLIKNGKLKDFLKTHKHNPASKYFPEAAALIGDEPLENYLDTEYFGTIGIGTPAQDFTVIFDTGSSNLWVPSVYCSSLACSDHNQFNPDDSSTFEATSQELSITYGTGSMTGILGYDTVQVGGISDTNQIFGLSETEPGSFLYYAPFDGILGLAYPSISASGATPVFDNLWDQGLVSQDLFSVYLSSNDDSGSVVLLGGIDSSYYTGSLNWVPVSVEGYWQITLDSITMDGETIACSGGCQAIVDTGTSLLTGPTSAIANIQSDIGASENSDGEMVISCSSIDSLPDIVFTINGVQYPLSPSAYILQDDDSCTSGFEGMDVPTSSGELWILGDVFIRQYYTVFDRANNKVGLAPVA

Row | SMILES | Ki
1 | COC(=O)C(Cc1ccccc1)NC(=O)C(C)NC(=O)CC(O)C(CC(C)C)NC(=O)C(NC(=O)CC(C)C)C(C)C (stereo unspecified) | 0.0015 µM
2 | CC(C)CCNC(=O)C(CC(C)C)NC(=O)CC(O)C(CC(C)C)NC(=O)C(NC(=O)CC(C)C)C(C)C (stereo unspecified) | 0.0046 µM
3 | COC(=O)[C@H](C)NC(=O)C[C@H](O)[C@H](CC(C)C)NC(=O)[C@@H](NC(=O)[C@@H](NC(=O)CC(C)C)C(C)C)C(C)C (Isovaleryl-VV[Sta]A-OMe) | 0.0035 µM
4 | CC(C)CCNC(=O)C(C)NC(=O)CC(O)C(CC(C)C)NC(=O)C(NC(=O)CC(C)C)C(C)C (stereo unspecified) | 0.003 µM
5 | COC(=O)C(CC(C)C)NC(=O)C(C)NC(=O)CC(O)C(CC(C)C)NC(=O)C(NC(=O)CC(C)C)C(C)C (stereo unspecified) | 0.0011 µM
6 | CC(C)CCNC(=O)C(C)NC(=O)CC(O)C(CC(C)C)NC(=O)C(C)NC(=O)CC(C)C (stereo unspecified) | 0.03 µM
7 | CC(C)CC(=O)NC(C(=O)NC(CC(C)C)C(O)CC(=O)NC(C)C(=O)NC(C)C)C(C)C (stereo unspecified) | 0.02 µM

The compounds below were run against T1, Pepsin A (assay: Tested for time independent inhibition constant against porcine pepsin).
Procedure, shortened: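 Pepsin (porcine) cleavage of Phe-Gly-His-Phe(NO2)-Phe-Ala-Phe-OMe (Km 4.0 × 10^-5 M), monitored by spectrophotometer. Reactions started with enzyme, giving linear steady-state initial velocities. Inhibitors were usually in 1% methanol v/v, or 10% if poorly soluble. IC50 came from inhibited versus uninhibited velocity and was converted to Ki by the Cha equation, Ki = (IC50 − Et/2)(1 + S/Km)^-1.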

Row | SMILES | Ki
8 | COC(=O)C(C)NC(=O)CC(O)C(CC(C)C)NC(=O)C(NC(=O)CC(C)C)C(C)C (stereo unspecified) | 0.6 µM
9 | CCOC(=O)CC(O)C(CC(C)C)NC(=O)C(NC(=O)CC(C)C)C(C)C (stereo unspecified) | 0.8 µM
10 | CC(C)CC(=O)NC(C(=O)NC(CC(C)C)C(O)CC(=O)NC(C)C)C(C)C (stereo unspecified) | 0.3 µM
11 | CC(C)CCNC(=O)C(C)NC(=O)CC(O)C(CC(C)C)NC(=O)CNC(=O)CC(C)C (stereo unspecified) | 0.1 µM
12 | CNC(=O)C(C)NC(=O)CC(O)C(CC(C)C)NC(=O)C(NC(=O)CC(C)C)C(C)C (stereo unspecified) | 0.14 µM
13 | CCOC(=O)C[C@H](O)[C@H](CC(C)C)NC(=O)[C@@H](NC(=O)[C@@H](NC(=O)CC(C)C)C(C)C)C(C)C (Isovaleryl-Val-Val-[Sta]-OEt) | 0.01 µM
14 | CC(C)CCNC(=O)C(C)NC(=O)CC(O)C(CC(C)C)NC(=O)C(CC(C)C)NC(=O)CC(C)C (stereo unspecified) | 0.013 µM
15 | COC(=O)CNC(=O)C(C)NC(=O)CC(O)C(CC(C)C)NC(=O)C(NC(=O)CC(C)C)C(C)C (stereo unspecified) | 0.068 µM
16 | CC(C)CCNC(=O)CNC(=O)CC(O)C(CC(C)C)NC(=O)C(NC(=O)CC(C)C)C(C)C (stereo unspecified) | 0.056 µM
